# Bioassay records: PubChem BioAssay, Sanford-Burnham Center for Chemical Genomics
# Sampled rows, rich in hits. Any-hit rate of the full collection: about 0.77%.
# mIAP inh – inhibitors of mouse IAP, primary screen, biochemical, luminescence, uHTS; purified mouse IAP, CDP-Star luminescence, 30 min; inhibition, % at 10 µM; intestinal alkaline phosphatase [Mus musculus]; 330,000 tested, 0.2% active;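 active means inhibition of at least 40% at 10 µM in the primary screen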;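 further: plate controls were DMSO with enzyme for no effect and no enzyme wells for full effect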
# hIAP inh – human IAP inhibitors, primary screen, biochemical, luminescence, uHTS | inhibition, % at 10 µM | AID 2544, 2010 | Intestinal-type alkaline phosphatase (Homo sapiens), P09923 | 330,000 tested, 0.12% active | purified IAP, CDP-Star luminescence, 30 min;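 active means inhibition reaching a set limit with compound at 10 µM in the primary screen, cut at about 35% in these data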;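 further: plate controls were DMSO wells with enzyme for no effect and no-enzyme buffer wells for full effect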
# Target sequence (P09923 whole entry, looked up): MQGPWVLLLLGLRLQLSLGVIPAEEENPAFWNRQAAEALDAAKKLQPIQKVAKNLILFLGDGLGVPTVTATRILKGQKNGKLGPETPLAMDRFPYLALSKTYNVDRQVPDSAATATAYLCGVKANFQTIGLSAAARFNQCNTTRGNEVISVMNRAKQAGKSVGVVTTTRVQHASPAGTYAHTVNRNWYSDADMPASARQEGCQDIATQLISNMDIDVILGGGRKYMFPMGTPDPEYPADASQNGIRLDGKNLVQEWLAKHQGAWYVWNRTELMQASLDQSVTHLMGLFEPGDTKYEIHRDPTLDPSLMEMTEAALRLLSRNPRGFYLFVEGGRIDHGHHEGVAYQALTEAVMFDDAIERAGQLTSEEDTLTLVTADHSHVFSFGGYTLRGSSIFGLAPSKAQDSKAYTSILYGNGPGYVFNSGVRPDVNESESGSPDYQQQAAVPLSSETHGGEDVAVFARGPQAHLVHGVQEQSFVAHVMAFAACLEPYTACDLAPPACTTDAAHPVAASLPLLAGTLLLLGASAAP
# mIAP activ – activators of mouse IAP, primary screen, biochemical, luminescence, uHTS; 330,000 tested, 0.24% active; activation factor at 10 µM; muIAP, CDP-Star luminescence, 30 min; hits give high values; 1 = vehicle-only enzyme signal, 0 = enzyme-free wells; intestinal alkaline phosphatase [Mus musculus];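 active means activation factor of at least 2 at 20 µM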
#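 also added = chemiluminescent substrate CDP-Star | test system = mouse IAP enzyme | signal = chemiluminescence readout | compound = DMSO-dissolved test compounds | incubation = 30 min at room temperature | benchmarks = DMSO wells, no-enzyme wells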
# bIAP activator – bovine intestinal alkaline phosphatase activators, primary screen, biochemical, bovine IAP, CDP-star luminescence. alkaline phosphatase, intestinal [Bos taurus]. 200,000 tested, 0.17% active. activation factor at 20 µM. purified bovine IAP, 30 min; hits give high values; fold of DMSO-control signal, blank-subtracted. AID 1016, 2008;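 active means activation factor of 2 or more at 20 µM, a signal rise over negative controls twice the positive control's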
# bIAP inhibitor – bovine intestinal alkaline phosphatase inhibitors, primary screen, selectivity assay for TNAP inhibitor project, biochemical, bovine IAP, CDP-star luminescence; AID 1019, 2008; purified bovine IAP, 30 min; inhibition, % at 20 µM; alkaline phosphatase, intestinal [Bos taurus]; 190,000 tested, under 10 active;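 active means over 50% inhibition of intestinal alkaline phosphatase at 20 µM in the single-dose screen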
#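 Assay system: bovine IAP enzyme; medium: DEA buffer 100 mM, pH 9.8, with MgCl2 1.0 mM, ZnCl2 0.02 mM; doses: 20 µM single dose; incubation: enzyme reaction for 30 min at room temperature; detection: CDP-star luminescence signal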
# hIAP activ – human IAP activators, primary screen, biochemical, luminescence, uHTS; 330,000 tested, 0.16% active; activation factor at 10 µM; purified human IAP, CDP-Star luminescence, 30 min; hits give high values; 1 = vehicle-only enzyme, 0 = enzyme-free background; Intestinal-type alkaline phosphatase (Homo sapiens), P09923;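 active means activation factor of the enzyme at least 2-fold when tested at 20 µM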
# mIAP inh conf – inhibitors of mouse IAP, confirmation, biochemical, luminescence, single concentration; shares compounds with mIAP inh; purified mouse IAP, CDP-Star luminescence, 30 min; inhibition, % at 10 µM; 11,000 tested, 4.7% active;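 active means inhibition of at least 40% at 10 µM in either of the two replicates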;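 further: plate controls were DMSO wells with enzyme for no effect and buffer wells lacking enzyme for full effect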
# Numbers without * were called inactive; / = not tested or not shown.
SMILES,mIAP inh,hIAP inh,mIAP activ,bIAP activator,bIAP inhibitor,hIAP activ,mIAP inh conf
Cc1ccc(NC(=O)NCC2CCN(Cc3cccc(Cl)c3)CC2)c(Cl)c1,-246.4,-46.2,3.46*,1.2,-19.5,1.46,-120.2
CC(=O)Nc1ccc(S(=O)(=O)NCc2nnnn2-c2ccc(F)cc2)cc1,-8.6,-17.6,1.09,/,/,1.18,/
C[N+](C)(C)C(Cc1ccccc1)C(=O)[O-] (stereo not given),47.3*,14.3,0.527,/,/,0.857,50.9*
O=C(Nc1ccccc1)NC1CC2CCC(C1)N2Cc1nnnn1Cc1ccc2c(c1)OCO2 (stereo not given),-148.6,-17.1,2.49*,1.8,-84.7,1.17,-122.8
Nc1ccc(C(=O)OCC(=O)N2c3ccccc3Sc3ccccc32)cc1[N+](=O)[O-],/,/,/,1,-1.5,/,/
Cc1nn(Cc2ccc(Cl)c(Cl)c2)c(C)c1NC(=O)c1cn(-c2ccccc2)nc1-c1ccccc1,-193.0,-20.5,2.93*,1,0.0,1.21,-161.6
C[C@@H]1O[C@@H](O[C@H]2[C@H](O)[C@@H](O)[C@H](Oc3c(-c4ccc(O)cc4)oc4cc(O)cc(O)c4c3=O)O[C@@H]2CO)[C@H](O)[C@H](O)[C@H]1O,-5.4,-3.8,1.05,/,/,1.04,/
O=C(NN1C(=O)/C(=C\c2ccc(O)c([N+](=O)[O-])c2)SC1=S)c1ccccc1Cl,43.6*,18.2,0.564,/,/,0.818,48.8*
CSCC[C@H](NC(=O)C1CCN(S(=O)(=O)c2ccc(C)cc2C)CC1)c1nc2ccccc2[nH]1,-155.1,0.0,2.55*,/,/,1,-102.2
CC(C)C(OC(=O)C1=Cc2ccccc2OC1)C(=O)NC1CCCC1 (stereo not given),-6.5,11.8,1.06,0.9,7.8,0.882,/
O=C(/C=C/c1cc(Br)ccc1O)c1ccco1,3.3,8.9,0.967,/,/,0.911,/
C[C@H](CO)N1C[C@H](C)[C@H](CN(C)Cc2ccc(Oc3ccccc3)cc2)Oc2ccc(NC(=O)Nc3cccc4ccccc34)cc2CC1=O,-176.4,0.1,2.76*,/,/,0.999,-103.3
Cc1cc(C)cc(NC(=O)Nc2ccc3c(c2)N(C)C(=O)CS3)c1,-297.5,-41.5,3.98*,1,-0.3,1.42,-154.2
O=C(NCCCCc1ccccc1)NC[C@@H]1CC[C@@H](Cc2ccc(-c3ccccc3)cc2)O1,-371.3,/,4.84*,/,/,/,-344.2
CCOC(=O)NNc1ccc2nonc2c1[N+](=O)[O-],43.4*,8.1,0.566,/,/,0.919,43.6*
COc1cccc(-c2cccc(NC(=O)C3CCN(Cc4cnn(C)c4)CC3)c2)c1,-20.7,-4.4,1.21,/,/,1.04,/
COc1cc(C=C2C(=O)c3ccccc3C2=O)ccc1O,27.0,31.6,0.73,/,/,0.684,/
O=C(Nc1cccc(C(=O)O)c1)/C(=C\c1ccccc1)NC(=O)c1ccccc1,0.8,-4.5,0.992,1,3.7,1.04,/
COc1ccccc1NC(=S)NCC1CCCCC1,-15.5,-7.8,1.16,1.1,-6.2,1.08,/
CCN(CC)CCn1c2c(c(SCC(=O)Nc3cc(C)cc(C)c3)nc1=O)CCC2,6.7,2.6,0.933,/,/,0.974,/
Cc1cc(O)c2c(c1O)C(=O)[C@]13C(=C2O)C(=O)[C@@H]2[C@@H](O)[C@H]1[C@@H]1[C@H](O)[C@H]3C(=O)C3=C(O)c4c(O)cc(C)c(O)c4C(=O)[C@]312,46.8*,4.7,0.532,/,/,0.953,41.1*
CCc1ccc(NC(=O)C(=S)NC2CCCCC2)cc1,14.6,-24.2,0.854,1,1.5,1.24,/
O=C(CCCSc1nc2ccccc2[nH]1)NCc1ccccc1Cl,-1.6,1.9,1.02,0.9,13.0,0.981,/
Nc1nnc(-c2ccco2)s1,60.3*,20.3,0.397,1.1,-5.9,0.797,65.6*
O=c1ccc2c(-c3ccccc3)c3ccc(O)cc3oc-2c1,18.9,14.3,0.811,/,/,0.857,/
COC(=O)C1(c2ccccc2)NC(c2cccs2)C2C(=O)N(C)C(=O)C21 (stereo not given),-3.6,-0.8,1.04,1,0.8,1.01,/
